Test results from ChEMBL document CHEMBL1157589, “Antifungal 3,5-disubstituted furanones: From 5-acyloxymethyl to 5-alkylidene derivatives” (Bioorg Med Chem, 2010).
Values after ≈ are worked out from the molar mass of the structure shown.

Key:
Clavispora lusitaniae [1] = experiment: Antifungal activity against Candida lusitaniae 2446/I after 24 hrs by microdilution method; assay type: functional
Summary of the method: (§1)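 Yeasts held on Sabouraud dextrose agar. MIC by NCCLS M27-A broth microdilution in RPMI 1640 with L-glutamine, buffered with 0.165 M MOPS to pH 7.0. Compounds in DMSO (≤2% final), twofold dilutions 500–0.48. Final inoculum 5 × 10³ ± 0.2 cfu mL⁻¹. Incubated at 35 °C; absorbance at 540 nm read at 24 and 48 h. MIC is 80% growth inhibition versus control; run twice in duplicate.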

Nakaseomyces glabratus [2] = experiment: Antifungal activity against Candida glabrata 20/I after 24 hrs by microdilution method; assay type: functional; summary of the method: as §1
[3] = test system: Trichophyton mentagrophytes; experiment: Antifungal activity against Trichophyton mentagrophytes 445 after 72 hrs by microdilution method; assay type: functional; details: Trichophyton mentagrophytes, 445, 72 h
Summary of the method: (§2)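 Dermatophyte held on Sabouraud dextrose agar. M27-A microdilution in MOPS-buffered (0.165 M, pH 7.0) RPMI 1640 with L-glutamine. DMSO ≤2% final; twofold dilutions 500–0.48. Inoculum 5 × 10³ ± 0.2 cfu mL⁻¹ final. Incubated at 35 °C; MIC read visually at 72 and 120 h as 80% inhibition of control growth; determined twice in duplicate.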

Pichia kudriavzevii [4] = experiment: Antifungal activity against Candida krusei E28 after 24 hrs by microdilution method; assay type: functional; details: E28, 24 h; summary of the method: as §1
[5] = test system: Trichophyton mentagrophytes; experiment: Antifungal activity against Trichophyton mentagrophytes 445 after 120 hrs by microdilution method; assay type: functional; details: Trichophyton mentagrophytes, 445, 120 h; summary of the method: as §2
Candida albicans [6] = experiment: Antifungal activity against Candida albicans ATCC 90028 after 24 hrs by microdilution method; assay type: functional; details: ATCC 90028, 24 h; summary of the method: as §1
Candida tropicalis [7] = experiment: Antifungal activity against Candida tropicalis 156 after 24 hrs by microdilution method; assay type: functional; details: Candida tropicalis, 156, 24 h; summary of the method: as §1
Pichia kudriavzevii [8] = experiment: Antifungal activity against Candida krusei ATCC 6258 after 24 hrs by microdilution method; assay type: functional; details: ATCC 6258, 24 h; summary of the method: as §1
Nakaseomyces glabratus [9] = experiment: Antifungal activity against Candida glabrata 20/I after 48 hrs by microdilution method; assay type: functional; summary of the method: as §1
Candida albicans [10] = experiment: Antifungal activity against Candida albicans ATCC 44859 after 24 hrs by microdilution method; assay type: functional; details: ATCC 44859, 24 h; summary of the method: as §1
HL-60 = experiment: Cytostatic activity against human HL60 cells after 72 hrs by XTT assay; assay type: functional, cell-based; details: Homo sapiens, HL-60, 72 h; read-out: IC50
Summary of the method: (§3)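 Leukemia cells (L1210 ATCC CCL 219, CCRF-CEM ATCC CCL 119, HL-60 ATCC CCL 240) grown in 24-well plates in RPMI 1640 with fetal calf serum. Growth assessed 72 h after drug addition. Viability measured by XTT spectrophotometric assay; potency given as IC50.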

Trichosporon beigelii [11] = experiment: Antifungal activity against Trichosporon beigelii 1188 after 48 hrs by microdilution method; assay type: functional; details: Trichosporon beigelii, 1188, 48 h; summary of the method: as §1
Pichia kudriavzevii [12] = experiment: Antifungal activity against Candida krusei ATCC 6258 after 48 hrs by microdilution method; assay type: functional; details: ATCC 6258, 48 h; summary of the method: as §1
Candida albicans [13] = experiment: Antifungal activity against Candida albicans ATCC 44859 after 48 hrs by microdilution method; assay type: functional; details: ATCC 44859, 48 h; summary of the method: as §1
Lichtheimia corymbifera [14] = experiment: Antifungal activity against Absidia corymbifera 272 after 48 hrs by microdilution method; assay type: functional; details: Lichtheimia corymbifera, 272, 48 h
Summary of the method: (§4)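 Filamentous strains held on Sabouraud dextrose agar. NCCLS M27-A broth microdilution in RPMI 1640 with L-glutamine and 0.165 M MOPS, pH 7.0. DMSO diluent ≤2% final; twofold dilutions 500–0.48. Inoculum 5 × 10³ ± 0.2 cfu mL⁻¹ final.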

Candida albicans [15] = experiment: Antifungal activity against Candida albicans ATCC 90028 after 48 hrs by microdilution method; assay type: functional; details: ATCC 90028, 48 h; summary of the method: as §1
Aspergillus fumigatus [16] = experiment: Antifungal activity against Aspergillus fumigatus 231 after 24 hrs by microdilution method; assay type: functional; details: Aspergillus fumigatus, 231, 24 h; summary of the method: as §4
Candida parapsilosis [17] = experiment: Antifungal activity against Candida parapsilosis ATCC 22019 after 48 hrs by microdilution method; assay type: functional; details: Lodderomyces parapsilosis, ATCC 22019, 48 h; summary of the method: as §1
Lichtheimia corymbifera [18] = experiment: Antifungal activity against Absidia corymbifera 272 after 24 hrs by microdilution method; assay type: functional; details: Lichtheimia corymbifera, 272, 24 h; summary of the method: as §4
Candida parapsilosis [19] = experiment: Antifungal activity against Candida parapsilosis ATCC 22019 after 24 hrs by microdilution method; assay type: functional; details: Lodderomyces parapsilosis, ATCC 22019, 24 h; summary of the method: as §1
Trichosporon beigelii [20] = experiment: Antifungal activity against Trichosporon beigelii 1188 after 24 hrs by microdilution method; assay type: functional; details: Trichosporon beigelii, 1188, 24 h; summary of the method: as §1
Clavispora lusitaniae [21] = experiment: Antifungal activity against Candida lusitaniae 2446/I after 48 hrs by microdilution method; assay type: functional; summary of the method: as §1
Pichia kudriavzevii [22] = experiment: Antifungal activity against Candida krusei E28 after 48 hrs by microdilution method; assay type: functional; details: E28, 48 h; summary of the method: as §1
Candida tropicalis [23] = experiment: Antifungal activity against Candida tropicalis 156 after 48 hrs by microdilution method; assay type: functional; details: Candida tropicalis, 156, 48 h; summary of the method: as §1
CCRF-CEM = experiment: Cytostatic activity against human CCRF-CEM cells after 72 hrs by XTT assay; assay type: functional, cell-based; details: Homo sapiens, CCRF-CEM, 72 h; read-out: IC50; summary of the method: as §3
HeLa S3 = experiment: Cytostatic activity against human HeLaS3 cells after 48 hrs by XTT assay; details: Homo sapiens, HeLa S3, 48 h; read-out: IC50
Aspergillus fumigatus [24] = experiment: Antifungal activity against Aspergillus fumigatus 231 after 48 hrs by microdilution method; assay type: functional; details: Aspergillus fumigatus, 231, 48 h; summary of the method: as §4

SMILES | MIC80 (Clavispora lusitaniae [1]) [µM] | MIC80 (Nakaseomyces glabratus [2]) [µM] | MIC80 [3] [µM] | MIC80 (Pichia kudriavzevii [4]) [µM] | MIC80 [5] [µM] | MIC80 (Candida albicans [6]) [µM] | MIC80 (Candida tropicalis [7]) [µM] | MIC80 (Pichia kudriavzevii [8]) [µM] | MIC80 (Nakaseomyces glabratus [9]) [µM] | MIC80 (Candida albicans [10]) [µM] | IC50 (HL-60) [µM] | MIC80 (Trichosporon beigelii [11]) [µM] | MIC80 (Pichia kudriavzevii [12]) [µM] | MIC80 (Candida albicans [13]) [µM] | MIC80 (Lichtheimia corymbifera [14]) [µM] | MIC80 (Candida albicans [15]) [µM] | MIC80 (Aspergillus fumigatus [16]) [µM] | MIC80 (Candida parapsilosis [17]) [µM] | MIC80 (Lichtheimia corymbifera [18]) [µM] | MIC80 (Candida parapsilosis [19]) [µM] | other results
COC(=O)c1ccc(OCC2C=C(c3ccc(Br)cc3)C(=O)O2)cc1 (stereo unspecified) | 7.81 (≈ 3.15 µg/mL) | 3.9 (≈ 1.57 µg/mL) | 3.9 (≈ 1.57 µg/mL) | 15.6 (≈ 6.3 µg/mL) | 3.9 (≈ 1.57 µg/mL) | 3.9 (≈ 1.57 µg/mL) | 15.6 (≈ 6.3 µg/mL) | 15.6 (≈ 6.3 µg/mL) | 3.9 (≈ 1.57 µg/mL) | 0.48 (≈ 0.194 µg/mL) | 4.05 | 15.6 (≈ 6.3 µg/mL) | 15.6 (≈ 6.3 µg/mL) | 1.95 (≈ 0.786 µg/mL) | 125 (≈ 50.4 µg/mL) | 7.81 (≈ 3.15 µg/mL) | 3.9 (≈ 1.57 µg/mL) | 15.6 (≈ 6.3 µg/mL) | 62.5 (≈ 25.2 µg/mL) | 15.6 (≈ 6.3 µg/mL) | MIC80 (Trichosporon beigelii [20]): 7.81 µM (≈ 3.15 µg/mL); MIC80 (Clavispora lusitaniae [21]): 15.6 µM (≈ 6.3 µg/mL); MIC80 (Pichia kudriavzevii [22]): 15.6 µM (≈ 6.3 µg/mL); MIC80 (Candida tropicalis [23]): 15.6 µM (≈ 6.3 µg/mL); IC50 (CCRF-CEM): 1.25 µM; IC50 (HeLa S3): 4.5 µM; MIC80 (Aspergillus fumigatus [24]): 7.81 µM (≈ 3.15 µg/mL)
O=C1OC(COc2ccc(I)cc2)C=C1c1ccc(Br)cc1 (stereo unspecified) | 7.81 (≈ 3.68 µg/mL) | 1.95 (≈ 0.919 µg/mL) | 1.95 (≈ 0.919 µg/mL) | 31.2 (≈ 14.7 µg/mL) | 3.9 (≈ 1.84 µg/mL) | 3.9 (≈ 1.84 µg/mL) | 15.6 (≈ 7.36 µg/mL) | 31.2 (≈ 14.7 µg/mL) | 3.9 (≈ 1.84 µg/mL) | 0.48 (≈ 0.226 µg/mL) | 7.22 | 500 (≈ 236 µg/mL) | > 500 | 1.95 (≈ 0.919 µg/mL) | > 500 | 7.81 (≈ 3.68 µg/mL) | 3.9 (≈ 1.84 µg/mL) | > 500 | > 500 | 31.2 (≈ 14.7 µg/mL) | MIC80 (Trichosporon beigelii [20]): 7.81 µM (≈ 3.68 µg/mL); MIC80 (Clavispora lusitaniae [21]): 31.2 µM (≈ 14.7 µg/mL); MIC80 (Pichia kudriavzevii [22]): > 500 µM; MIC80 (Candida tropicalis [23]): 31.2 µM (≈ 14.7 µg/mL); IC50 (CCRF-CEM): 1.19 µM; IC50 (HeLa S3): 4 µM; MIC80 (Aspergillus fumigatus [24]): 7.81 µM (≈ 3.68 µg/mL)
O=C1OC(COc2ccccc2)C=C1c1ccc(Br)cc1 (stereo unspecified) | 3.9 (≈ 1.35 µg/mL) | 1.95 (≈ 0.673 µg/mL) | 1.95 (≈ 0.673 µg/mL) | 15.6 (≈ 5.39 µg/mL) | 3.9 (≈ 1.35 µg/mL) | 1.95 (≈ 0.673 µg/mL) | 7.81 (≈ 2.7 µg/mL) | 7.81 (≈ 2.7 µg/mL) | 1.95 (≈ 0.673 µg/mL) | 0.97 (≈ 0.335 µg/mL) | 4.37 | 31.2 (≈ 10.8 µg/mL) | 31.2 (≈ 10.8 µg/mL) | 1.95 (≈ 0.673 µg/mL) | 500 (≈ 173 µg/mL) | 7.81 (≈ 2.7 µg/mL) | 1.95 (≈ 0.673 µg/mL) | 31.2 (≈ 10.8 µg/mL) | 125 (≈ 43.1 µg/mL) | 7.81 (≈ 2.7 µg/mL) | MIC80 (Trichosporon beigelii [20]): 7.81 µM (≈ 2.7 µg/mL); MIC80 (Clavispora lusitaniae [21]): 7.81 µM (≈ 2.7 µg/mL); MIC80 (Pichia kudriavzevii [22]): 31.2 µM (≈ 10.8 µg/mL); MIC80 (Candida tropicalis [23]): 15.6 µM (≈ 5.39 µg/mL); IC50 (CCRF-CEM): 1.09 µM; IC50 (HeLa S3): 4.67 µM; MIC80 (Aspergillus fumigatus [24]): 15.6 µM (≈ 5.39 µg/mL)
